According to ChEMBL document CHEMBL1765023, “Acetyl analogs of combretastatin A-4: synthesis and biological studies” (Bioorg Med Chem, 2011):
In brackets after ≈: the same amount, converted by molar mass.

Columns and labels:
L1210 = assay: Cytotoxicity against mouse L1210 cells by MTT assay; type: functional, cell-based
B16 = assay: Cytotoxicity against mouse B16 cells by MTT assay; type: functional, cell-based
[1] = Solubility of the compound in water by multiscreen solubility; type: physicochemical
Method in brief: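 Aqueous solubility was measured with a modified Multiscreen Solubility filter-plate protocol. The assay ceiling is 500 µM, and two independent experiments were run.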

[2] = Induction of microtubule depolymerization in […] cells for 18 hrs by indirect immunofluorescence microscopic analysis; type: cell-based
Method in brief: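 Uses A-10 cells, a non-transformed line that arrests in interphase under microtubule-targeting agents. Cells were treated for 18 h and interphase microtubules were visualized by indirect immunofluorescence microscopy, with vehicle-treated controls. Depolymerization was screened at concentrations below 30 µM. For EC50, a range of concentrations was tested, and EC50 is the concentration causing 50% loss of cellular microtubules by microscopy.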

[3] = Ratio of EC50 for microtubule depolymerization in […] cells to IC50 for human MDA-MB-435 cells
Mus musculus [4] = assay: Toxicity in DBA2 mouse assessed as change in body weight at 75 mg/kg, ip QD administered on alternate days for 17 days measured on day 23 relative to control; type: organism-based; design: dose 75 mg/kg, route intraperitoneal; details: in vivo, 408 h
Method in brief: (§1)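 Healthy female DBA2 mice, 5–7 weeks old, five per group, received 75 mg/kg ip on days 1, 5, 9, 13 and 17. Vehicle was PET (PEG400/ethanol/Tween 80, 6:3:1), 5% glucose and DMSO, with final ethanol 15% and DMSO 10%. Controls received 100 µL vehicle. Body weight was measured every other day. At sacrifice on day 23, blood counts (hematocrit, WBC, granulocytes, platelets) and liver, kidney and spleen appearance and weight were assessed.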

Mus musculus [5] = assay: Toxicity in DBA2 mouse assessed as change in color, weight and size in spleen at 75 mg/kg, ip QD administered on alternate days for 17 days measured on day 23 relative to control; type: organism-based; design: dose 75 mg/kg, route intraperitoneal; details: in vivo, 408 h; method in brief: as §1
Mus musculus [6] = assay: Toxicity in DBA2 mouse assessed as change in color, weight and size in kidney at 75 mg/kg, ip QD administered on alternate days for 17 days measured on day 23 relative to control; type: organism-based; design: dose 75 mg/kg, route intraperitoneal; details: in vivo, 408 h; method in brief: as §1
Mus musculus [7] = assay: Toxicity in DBA2 mouse assessed as change in granulocyte count at 75 mg/kg, ip QD administered on alternate days for 17 days measured on day 23 relative to control; type: organism-based; design: dose 75 mg/kg, route intraperitoneal; details: in vivo, 408 h; method in brief: as §1
Mus musculus [8] = assay: Toxicity in DBA2 mouse assessed as change in hematocrit at 75 mg/kg, ip QD administered on alternate days for 17 days measured on day 23 relative to control; type: organism-based; design: dose 75 mg/kg, route intraperitoneal; details: in vivo, 408 h; method in brief: as §1
Mus musculus [9] = assay: Toxicity in DBA2 mouse assessed as change in color, weight and size in liver at 75 mg/kg, ip QD administered on alternate days for 17 days measured on day 23 relative to control; type: organism-based; design: dose 75 mg/kg, route intraperitoneal; details: in vivo, 408 h; method in brief: as §1
Mus musculus [10] = assay: Toxicity in DBA2 mouse assessed as change in white blood count at 75 mg/kg, ip QD administered on alternate days for 17 days measured on day 23 relative to control; type: organism-based; design: dose 75 mg/kg, route intraperitoneal; details: in vivo, 408 h; method in brief: as §1
Mus musculus [11] = assay: Toxicity in DBA2 mouse assessed as change in platelet count at 75 mg/kg, ip QD administered on alternate days for 17 days measured on day 23 relative to control; type: organism-based; design: dose 75 mg/kg, route intraperitoneal; details: in vivo, 408 h; method in brief: as §1

Row | SMILES | IC50 (L1210) | IC50 (B16) | further results
1 | COc1ccc(OC)c(/C=C(/C(C)=O)c2cc(OC)c(OC)c(OC)c2)c1 | 3.7 µM | 4 µM | 
2 | COc1ccc(/C=C(/C(C)=O)c2cc(OC)c(OC)c(OC)c2)cc1OC | 37 µM | 42 µM | 
3 | COc1cc(OC)c(/C=C(/C(C)=O)c2cc(OC)c(OC)c(OC)c2)c(OC)c1 | 3.7 µM | > 100 µM | 
4 | COc1cc(/C=C(/C(C)=O)c2cc(OC)c(OC)c(OC)c2)cc(OC)c1OC | 7.2 µM | 23 µM | 
5 | COc1ccc(/C=C(/C(C)=O)c2cc(OC)c(OC)c(OC)c2)cc1O[Si](C)(C)C(C)(C)C | 0.18 µM | 5.1 µM | 
6 | COc1cc(/C(=C\c2ccc([N+](=O)[O-])cc2)C(C)=O)cc(OC)c1OC | 18 µM | 18 µM | 
7 | COc1cc(/C(=C\c2cccc([N+](=O)[O-])c2)C(C)=O)cc(OC)c1OC | 3.3 µM | 3.8 µM | 
8 | COc1cc(/C(=C\c2ccc(Cl)cc2)C(C)=O)cc(OC)c1OC | 5 µM | 7.4 µM | 
9 | COc1cc(/C(=C\c2cccc(Br)c2)C(C)=O)cc(OC)c1OC | 35 µM | 39 µM | 
10 | COc1cc(/C(=C\c2ccc(Br)cc2)C(C)=O)cc(OC)c1OC | 4 µM | 19 µM | 
11 | COc1cc(/C(=C\c2ccc(C#N)cc2)C(C)=O)cc(OC)c1OC | 8 µM | 29 µM | 
12 | COc1cc(/C(=C\c2ccc(F)cc2)C(C)=O)cc(OC)c1OC | 43 µM | 65 µM | 
13 | COc1ccc(/C=C(/C(C)=O)c2cc(OC)c(OC)c(OC)c2)cc1 | 0.38 µM | 7.3 µM | solubility [1]: 319 µM (≈ 109 µg/mL); EC50 [2]: 18.6 µM; Ratio [3]: 53
14 | COc1ccccc1/C=C(/C(C)=O)c1cc(OC)c(OC)c(OC)c1 | 40 µM | 41 µM | 
15 | COc1cccc(/C=C(/C(C)=O)c2cc(OC)c(OC)c(OC)c2)c1 | 39 µM | 31 µM | 
16 | COc1cc(/C(=C\c2ccc(C)cc2)C(C)=O)cc(OC)c1OC | 0.36 µM | 2.9 µM | Activity (Mus musculus [4]): Non-toxic; Activity (Mus musculus [5]): Non-toxic; Activity (Mus musculus [6]): Non-toxic; solubility [1]: 443 µM (≈ 145 µg/mL); Activity (Mus musculus [7]): Non-toxic; Activity (Mus musculus [8]): Non-toxic; Activity (Mus musculus [9]): Non-toxic; EC50 [2]: 5.6 µM; Ratio [3]: 59; Activity (Mus musculus [10]): Non-toxic; Activity (Mus musculus [11]): Non-toxic
17 | COc1cc(/C(=C\c2ccccc2)C(C)=O)cc(OC)c1OC | 5.4 µM | 25 µM | 
18 | COc1cc(/C(=C\c2ccc(Cl)c(Cl)c2)C(C)=O)cc(OC)c1OC | 4 µM | 6.4 µM | 
19 | COc1ccc(/C=C(/C(C)=O)c2cc(OC)c(OC)c(OC)c2)cc1[N+](=O)[O-] | 3.1 µM | 3.8 µM | 
